# Measured values taken from ChEMBL document CHEMBL4689842, “EUbOPEN Chemogenomics Library wave 1” (2021).
# Tested on: Fibroblast
# Experiment: Multiplex assay against human fibroblast
# Assay type: toxicity, cell-based
# How it was run: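 Live cells were stained at seeding with Hoechst33342, BioTracker Green Microtubule Cytoskeleton Dye, MitoTracker Red and Annexin V Alexa Fluor 680, then imaged on a CQ1 microscope at 37°C and 5% CO2 after compound addition. CellPathfinder machine-learning gating split cells into Hoechst high-intensity objects or normal cells. Normal cells were split into healthy, pyknosed or fragmented nuclei, and pyknosed cells into mitotic or apoptotic. Tubulin, mitochondrial-mass and membrane-permeability phenotypes are per cents of healthy-nucleus cells.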
# [1] = 12 h, 1 µM, compound concentration 1 uM, replicate 1
# [2] = 12 h, 1 µM, compound concentration 1 uM, replicate 2
# [3] = 12 h, 10 µM, compound concentration 10 uM, replicate 1
# [4] = 12 h, 10 µM, compound concentration 10 uM, replicate 2
# [5] = 24 h, 1 µM, compound concentration 1 uM, replicate 1
# [6] = 24 h, 1 µM, compound concentration 1 uM, replicate 2
# [7] = 24 h, 10 µM, compound concentration 10 uM, replicate 1
# [8] = 24 h, 10 µM, compound concentration 10 uM, replicate 2
# [9] = 48 h, 1 µM, compound concentration 1 uM, replicate 1
# [10] = 48 h, 1 µM, compound concentration 1 uM, replicate 2
# [11] = 48 h, 10 µM, compound concentration 10 uM, replicate 1
# [12] = 48 h, 10 µM, compound concentration 10 uM, replicate 2
structure (smiles),measurement,setting,value
O=C1N/C(=N/c2ccccc2F)S/C1=C\c1ccc(C(=O)O)cc1,Population Apoptotic (%),[1],68%
same,Population Fragmented Nuclei (%),[1],29%
same,Population Healthy Nuclei (%),[1],37%
same,Population Hoechst High Intensity Objects (%),[1],13%
same,Population Membrane Permeable-Phenotype (%),[1],27%
same,Population Mitochondria Different-Phenotype (%),[1],2%
same,Population Mitotic Cells (%),[1],31%
same,Population Normal (%),[1],86%
same,Population Pyknosed Nuclei (%),[1],32%
same,Population Tubulin-Different-Phenotype (%),[1],19%
same,Total Cell Count,[1],112
same,Population Apoptotic (%),[2],0%
same,Population Fragmented Nuclei (%),[2],3%
same,Population Healthy Nuclei (%),[2],92%
same,Population Hoechst High Intensity Objects (%),[2],8%
same,Population Membrane Permeable-Phenotype (%),[2],6%
same,Population Mitochondria Different-Phenotype (%),[2],16%
same,Population Mitotic Cells (%),[2],100%
same,Population Normal (%),[2],91%
same,Population Pyknosed Nuclei (%),[2],3%
same,Population Tubulin-Different-Phenotype (%),[2],24%
same,Total Cell Count,[2],66
same,Population Apoptotic (%),[3],67%
same,Population Fragmented Nuclei (%),[3],29%
same,Population Healthy Nuclei (%),[3],51%
same,Population Hoechst High Intensity Objects (%),[3],60%
same,Population Membrane Permeable-Phenotype (%),[3],36%
same,Population Mitochondria Different-Phenotype (%),[3],6%
same,Population Mitotic Cells (%),[3],32%
same,Population Normal (%),[3],39%
same,Population Pyknosed Nuclei (%),[3],19%
same,Population Tubulin-Different-Phenotype (%),[3],51%
same,Total Cell Count,[3],406
same,Population Apoptotic (%),[4],44%
same,Population Fragmented Nuclei (%),[4],4%
same,Population Healthy Nuclei (%),[4],81%
same,Population Hoechst High Intensity Objects (%),[4],8%
same,Population Membrane Permeable-Phenotype (%),[4],1%
same,Population Mitochondria Different-Phenotype (%),[4],9%
same,Population Mitotic Cells (%),[4],55%
same,Population Normal (%),[4],91%
same,Population Pyknosed Nuclei (%),[4],14%
same,Population Tubulin-Different-Phenotype (%),[4],9%
same,Total Cell Count,[4],59
same,Population Apoptotic (%),[5],55%
same,Population Fragmented Nuclei (%),[5],26%
same,Population Healthy Nuclei (%),[5],47%
same,Population Hoechst High Intensity Objects (%),[5],14%
same,Population Membrane Permeable-Phenotype (%),[5],36%
same,Population Mitochondria Different-Phenotype (%),[5],5%
same,Population Mitotic Cells (%),[5],45%
same,Population Normal (%),[5],85%
same,Population Pyknosed Nuclei (%),[5],26%
same,Population Tubulin-Different-Phenotype (%),[5],41%
same,Total Cell Count,[5],89
same,Population Apoptotic (%),[6],0%
same,Population Fragmented Nuclei (%),[6],7%
same,Population Healthy Nuclei (%),[6],85%
same,Population Hoechst High Intensity Objects (%),[6],5%
same,Population Membrane Permeable-Phenotype (%),[6],5%
same,Population Mitochondria Different-Phenotype (%),[6],10%
same,Population Mitotic Cells (%),[6],100%
same,Population Normal (%),[6],94%
same,Population Pyknosed Nuclei (%),[6],7%
same,Population Tubulin-Different-Phenotype (%),[6],23%
same,Total Cell Count,[6],69
same,Population Apoptotic (%),[7],65%
same,Population Fragmented Nuclei (%),[7],18%
same,Population Healthy Nuclei (%),[7],63%
same,Population Hoechst High Intensity Objects (%),[7],20%
same,Population Membrane Permeable-Phenotype (%),[7],29%
same,Population Mitochondria Different-Phenotype (%),[7],5%
same,Population Mitotic Cells (%),[7],34%
same,Population Normal (%),[7],79%
same,Population Pyknosed Nuclei (%),[7],18%
same,Population Tubulin-Different-Phenotype (%),[7],33%
same,Total Cell Count,[7],181
same,Population Apoptotic (%),[8],60%
same,Population Fragmented Nuclei (%),[8],5%
same,Population Healthy Nuclei (%),[8],88%
same,Population Hoechst High Intensity Objects (%),[8],5%
same,Population Membrane Permeable-Phenotype (%),[8],2%
same,Population Mitochondria Different-Phenotype (%),[8],6%
same,Population Mitotic Cells (%),[8],40%
same,Population Normal (%),[8],94%
same,Population Pyknosed Nuclei (%),[8],5%
same,Population Tubulin-Different-Phenotype (%),[8],16%
same,Total Cell Count,[8],73
same,Population Apoptotic (%),[9],52%
same,Population Fragmented Nuclei (%),[9],35%
same,Population Healthy Nuclei (%),[9],46%
same,Population Hoechst High Intensity Objects (%),[9],19%
same,Population Membrane Permeable-Phenotype (%),[9],20%
same,Population Mitochondria Different-Phenotype (%),[9],0%
same,Population Mitotic Cells (%),[9],47%
same,Population Normal (%),[9],80%
same,Population Pyknosed Nuclei (%),[9],17%
same,Population Tubulin-Different-Phenotype (%),[9],20%
same,Total Cell Count,[9],118
same,Population Apoptotic (%),[10],50%
same,Population Fragmented Nuclei (%),[10],26%
same,Population Healthy Nuclei (%),[10],71%
same,Population Hoechst High Intensity Objects (%),[10],30%
same,Population Membrane Permeable-Phenotype (%),[10],18%
same,Population Mitochondria Different-Phenotype (%),[10],3%
same,Population Mitotic Cells (%),[10],50%
same,Population Normal (%),[10],69%
same,Population Pyknosed Nuclei (%),[10],1%
same,Population Tubulin-Different-Phenotype (%),[10],33%
same,Total Cell Count,[10],161
same,Population Apoptotic (%),[11],53%
same,Population Fragmented Nuclei (%),[11],43%
same,Population Healthy Nuclei (%),[11],47%
same,Population Hoechst High Intensity Objects (%),[11],56%
same,Population Membrane Permeable-Phenotype (%),[11],29%
same,Population Mitochondria Different-Phenotype (%),[11],2%
same,Population Mitotic Cells (%),[11],46%
same,Population Normal (%),[11],43%
same,Population Pyknosed Nuclei (%),[11],9%
same,Population Tubulin-Different-Phenotype (%),[11],36%
same,Total Cell Count,[11],370
same,Population Apoptotic (%),[12],40%
same,Population Fragmented Nuclei (%),[12],23%
same,Population Healthy Nuclei (%),[12],69%
same,Population Hoechst High Intensity Objects (%),[12],15%
same,Population Membrane Permeable-Phenotype (%),[12],16%
same,Population Mitochondria Different-Phenotype (%),[12],0%
same,Population Mitotic Cells (%),[12],60%
same,Population Normal (%),[12],84%
same,Population Pyknosed Nuclei (%),[12],6%
same,Population Tubulin-Different-Phenotype (%),[12],18%
same,Total Cell Count,[12],90
